FN deposition inh: inhibitors of fibronectin matrix deposition, primary screen, AH1F cells, Alexa488-fibronectin fluorescence, plate reader | AH1F fibroblasts, overnight | inhibition, % at 12.6 µM | 350,000 tested, 0.086% active | AID 743247, 2014;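 active = mean inhibition across replicates of 30% or more, regardless of how many single replicates reach that level; inconclusive = mean under 30% yet at least half of replicates reach 30%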
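test system = AH1F fibroblasts assembling fluorescent fibronectin matrix | quantity = 10000 AH1F cells per well | buffer or medium = DMEM plus 2% serum, read in PBS | doses = single dose, pinned | incubation = 1 h cell attachment, overnight exposure to compound and label | detection = fluorescence at 485 nm excitation, 525 nm emission | read-out basis = inhibition from reduced deposited-fibronectin fluorescence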
ARNT TACC3 PPI: disruptors of ARNT/TACC3 protein interaction, primary screen, biochemical, AlphaScreen, single concentration; inhibition, % at 9.99 µM; 390,000 tested, 0.66% active; AlphaScreen His-ARNT PAS-B/GST-TACC3 binding, luminescence; TACC3 fragment carries E629A point mutation;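 active = mean inhibition of replicates at least 50% and at least half of replicates each reaching 50%; inconclusive = half or more replicates reach 50% but mean below 50%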
DENV2 CPE: inhibitors of DENV2 cytopathic effect, primary screen, cell-based, plate reader, single concentration. 350,000 tested, 1.7% active. DENV2-infected cells, cytopathic effect rescue. CPE inhibition, % at 9.99 µM; in the data active = CPE inhibition above about 20%, passing the limit was not always enough; inconclusive = no clear call, values can overlap the other calls; tested in BHK-21 cells
SIRT5 block: SIRT5 desuccinylase inhibitors, primary screen, biochemical, fluorescence imaging, single point, set 5 | NAD-dependent protein deacylase sirtuin-5, mitochondrial (Homo sapiens), Q9NXA8 | Purified SirT5, succinyl-peptide AMC, trypsin-coupled fluorescence | inhibition, % at 15 µM | 330,000 tested, 1.1% active; in the data active = inhibition above about 15%; inconclusive = no clear call, values can overlap the other calls
Target sequence (Q9NXA8 whole entry, looked up): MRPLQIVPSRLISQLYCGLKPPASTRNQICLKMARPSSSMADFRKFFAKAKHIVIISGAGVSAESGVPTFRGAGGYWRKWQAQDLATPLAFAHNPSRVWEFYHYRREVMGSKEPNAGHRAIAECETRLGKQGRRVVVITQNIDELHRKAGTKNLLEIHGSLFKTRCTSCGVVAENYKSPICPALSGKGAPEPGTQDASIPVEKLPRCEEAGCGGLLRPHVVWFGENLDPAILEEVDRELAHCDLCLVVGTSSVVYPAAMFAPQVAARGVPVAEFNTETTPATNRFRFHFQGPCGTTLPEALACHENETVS
XiGFP reactiv: activators of inactive X chromosome reactivation, primary screen, imaging, XiGFP fibroblasts, GFP high-content imaging, set 2; XiGFP mouse fibroblasts, % GFP-positive cells imaging, 3 d; cells co-treated with 5-aza-dC sensitizer; scaled so ellipticine positive control = 100%; activation, % at 7.58 µM; 360,000 tested, 0.055% active;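 active = mean normalized replicate activation at least 10% and every replicate at or above 10%; inconclusive = only one of the two criteria met; inactive = mean below 10% and not all replicates reach 10%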
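Material: SV40-immortalized XiGFP fibroblast cells, line 68-5-11 | Buffer or medium: DMEM containing 5-aza-dC | Dosing: One concentration, pinned | Times: 3 d treatment, 15 min room-temperature fixation | Controls: Ellipticine 6 µM positive control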
FGF22 binding: binders of human FGF22 protein, primary screen, FGF22 synaptogenesis inhibitor project, biophysical, thermal shift, single point; Fibroblast growth factor 22 (Homo sapiens), Q9HCT0; recombinant FGF22 thermal shift, SYPRO orange fluorescence; percent of sucrose octasulfate shift, DMSO zero; activity (Tm shift, normalised), % at 9.99 µM; 340,000 tested, 1.5% active; AID 651658, 2012;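 active = mean Tm shift, scaled 0 neutral to 100 positive control, at about 1.3% or above, every replicate too, limit read from the data; inconclusive = no clear call, values can overlap the other calls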
Target sequence (Q9HCT0 whole entry, looked up): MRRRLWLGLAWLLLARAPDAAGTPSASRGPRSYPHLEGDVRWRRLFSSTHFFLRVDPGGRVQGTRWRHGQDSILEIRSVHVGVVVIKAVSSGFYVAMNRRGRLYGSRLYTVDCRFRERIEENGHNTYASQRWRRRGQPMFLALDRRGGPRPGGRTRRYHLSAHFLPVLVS
Numbers stand for hits; i = inactive; ? = inconclusive; nt = no result shown. Compounds with a hit are over-represented: about 3.8% of the library has one in this group of screens.

SMILES | FN deposition inh | ARNT TACC3 PPI | DENV2 CPE | SIRT5 block | XiGFP reactiv | FGF22 binding
CC(C)c1ccc(NC(=O)c2csnn2)cc1 | nt | i | i | i | nt | i
CCN(CC)CCNC(=O)c1ccc(Sc2ccc(Cl)cc2)c(NC(C)=O)c1 | i | i | i | i | i | 45
CCC(=O)N1[C@@H](C#N)[C@H](c2ccccc2-c2ccccc2)[C@@H]1CO | i | nt | 46.8 | i | i | nt
C=CCOc1ccc(CNCc2cccnc2)cc1OCC | i | i | 22 | i | i | i
CC(C)NC(=O)N(C)C[C@H]1Oc2cc(-c3cccnc3)ccc2S(=O)(=O)N([C@@H](C)CO)C[C@H]1C | i | i | i | i | i | nt
C[C@@H]1CCCCO[C@@H](CN(C)C(=O)Nc2ccc3c(c2)OCO3)[C@H](C)CN([C@H](C)CO)C(=O)c2cc(NS(=O)(=O)c3ccc(Cl)cc3)ccc2O1 | i | i | i | i | i | i
CCC(=O)N1C[C@H](C)[C@@H](OC)CN(C)C(=O)c2ccc(NC(=O)Nc3ccc(Cl)cc3)cc2OC[C@@H]1C | i | nt | i | i | i | i
COC(=O)Cn1c(C)c(C(C)=O)c(C(C)=O)c1C | nt | i | nt | i | nt | nt
CCC[C@@H]1CCCO[C@@](C(=O)NCc2ccccn2)(C(F)(F)F)C1 | i | nt | 69 | i | i | i
CCCCn1nnnc1C1(C)CCC(=O)N1CCOc1ccccc1 (configuration not stated) | i | nt | 66 | nt | i | i
CC(C)Nc1cc(C(C)(C)C)nc2c(-c3ccccc3)cnn12 | i | i | 46 | i | i | nt
CC1CCN(C(=O)COc2cccc3c2CCN(Cc2ccccc2)C3=O)CC1 | nt | i | i | i | i | i
C[C@@H]1CN([C@H](C)CO)C(=O)c2cc(NC(=O)C3CCCCC3)ccc2O[C@@H]1CN(C)S(C)(=O)=O | nt | i | 24 | i | i | i
COc1cccc(C2c3[nH]c4ccccc4c3CCN2C(=O)c2ccccc2F)c1OC (configuration not stated) | i | i | i | i | i | i
COc1ccc(S(=O)(=O)N(C)C[C@H]2OCCCC[C@@H](C)Oc3ccc(NC(=O)CCCN(C)C)cc3C(=O)N([C@H](C)CO)C[C@@H]2C)cc1 | nt | i | i | i | i | i
C#CCOCCOCCOCCNc1nc(N2CCN(C(=O)Cn3cc(CCO)nn3)CC2)nc(N2CCN(C(=O)[C@H]([C@@H](C)O)n3cc(CCCCN)nn3)CC2)n1 | i | i | 21 | nt | i | i
COc1ccc(S(=O)(=O)N(C)C[C@H]2OCCCC[C@H](C)Oc3ccc(NC(=O)CCCN(C)C)cc3C(=O)N([C@H](C)CO)C[C@H]2C)cc1 | nt | i | 38.2 | i | i | i
COCc1[nH]nc2c1C(c1c(F)cccc1Cl)C(C#N)=C(N)O2 (configuration not stated) | nt | i | nt | nt | nt | nt
Cc1ccc(S(=O)(=O)Nc2ccc3c(c2)C(=O)N([C@H](C)CO)C[C@H](C)[C@@H](CN(C)S(=O)(=O)c2cn(C)cn2)OCCCC[C@@H](C)O3)cc1 | i | i | i | i | i | i
C[C@H](CO)N1C[C@H](C)[C@@H](CN(C)C)Oc2c(NC(=O)C3CCOCC3)cccc2C1=O | nt | i | 40 | i | i | i
COc1ccccc1CC(Cc1nc2ccccc2[nH]1)c1nc2ccccc2[nH]1 (configuration not stated) | i | i | i | i | i | i
Nc1ccn([C@@H]2O[C@H](C(=O)NCCc3ccc(F)cc3)[C@@H](O)[C@H]2O)c(=O)n1 | i | nt | 87.3 | i | i | i
CC=Cc1ccc2n(c1=O)C[C@H]1[C@H](CO)[C@@H](C(=O)NCC(F)(F)F)[C@@H]2N1C(=O)C1CCCCC1 (mixture of isomers) | i | i | i | i | i | i
C/C=C/c1ccc2c(c1)O[C@H](CN(C)Cc1ccc(F)cc1)[C@@H](C)CN([C@H](C)CO)S2(=O)=O | i | i | i | i | i | i
COc1cccc(-c2ccc([C@@H]3[C@@H](C#N)N(C(=O)Cc4ccccc4)[C@@H]3CO)cc2)c1 | i | i | 26 | i | i | i
SMILES | FN deposition inh | ARNT TACC3 PPI | DENV2 CPE | SIRT5 block | XiGFP reactiv | FGF22 binding
CNC(=O)C[C@H]1CC[C@@H]2[C@@H](COc3ccc(NC(=O)Nc4ccc(Cl)cc4)cc3C(=O)N2C)O1 | i | i | i | i | i | i
CN(C)S(=O)(=O)c1ccc2nnn(O)c2c1 | i | i | i | i | i | 43
O=C(C[C@H]1C=C[C@@H](NC(=O)C2CC2)[C@H](CO)O1)NC1CCC1 | i | i | i | i | i | i
COc1ccc(NC(=O)Nc2ccc3c(c2)C(=O)N([C@@H](C)CO)C[C@@H](C)[C@H](CN(C)C(=O)Nc2ccc(C(F)(F)F)cc2)OCCCC[C@@H](C)O3)cc1 | nt | i | ? | 18.1 | i | 1.2
COCCOC(=O)N1C(=O)[C@@]2(c3cc(C#CC4(O)CCCCCC4)ccc31)[C@H](c1ccc(OCCO)cc1)N1[C@H](c3ccccc3)[C@H](c3ccccc3)OC(=O)[C@H]1[C@@H]2C(=O)N1CCN(c2ncccn2)CC1 | nt | nt | i | i | nt | i
O=C(NC(=S)Nc1ccc(S(=O)(=O)Nc2nccs2)cc1)c1ccccc1 | i | i | nt | nt | i | nt
C[C@@H]1CN([C@H](C)CO)C(=O)c2cc(NC(=O)Cc3ccccc3)ccc2O[C@@H]1CN(C)Cc1ccc(Cl)c(Cl)c1 | nt | i | i | i | i | i
COc1ccc(CN(C)C[C@H]2Oc3ccc(NC(=O)Nc4c(C)noc4C)cc3C(=O)N([C@H](C)CO)C[C@H]2C)cc1 | i | i | i | i | i | i
O=C(C[C@H]1CC[C@@H](NC(=O)CN2CCOCC2)[C@H](CO)O1)NCc1cccc(F)c1 | i | i | i | i | i | i
Cc1cc(C)n2nc(C)c(-c3ccccc3)c2n1 | i | i | i | i | i | i
CCC(NC(=O)NCc1ccccc1)(C(F)(F)F)C(F)(F)F | i | i | i | 30 | i | i
CC(=O)Nc1ccc(C=NNc2ccc(S(=O)(=O)Nc3ccccc3C(=O)O)cc2[N+](=O)[O-])cc1 | i | i | i | 17 | i | nt
COc1cccc(-c2ccc(C3[C@H]4CNC[C@@H]3N4Cc3cccnc3)cc2)c1 (some centres not stated) | i | nt | 28.2 | nt | i | i
C[C@@H]1CCCCO[C@@H](CN(C)Cc2ccc(Cl)c(Cl)c2)[C@H](C)CN([C@H](C)CO)C(=O)c2cc(NS(=O)(=O)c3ccc(F)cc3)ccc2O1 | i | i | ? | i | i | i
O=C(NC1CCCCCCC1O)c1ccccc1 (configuration not stated) | i | i | i | 15.6 | i | i
C[C@H]1CN([C@@H](C)CO)C(=O)c2cc(NC(=O)NC3CCCCC3)ccc2O[C@H]1CN(C)Cc1ccc(Oc2ccccc2)cc1 | nt | nt | i | i | i | i
COc1ccc(-c2ccc([C@@H]3[C@@H](C#N)N(C(=O)C4CCC4)[C@H]3CO)cc2)cc1 | i | i | 72 | i | i | i
